# The source made the active and inactive calls. The calls are words filed in the database; no cut-off is given here.
# How the values were obtained:
# Assay type in all cases: functional
# [1] = organism: Cavia porcellus; experiment: Tracheal relaxing activity expressed as minimum inhibitory concentration required to obtain a inhibitory response by more than 50%
# Outline: (§1)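 Tracheal relaxation was tested over several concentrations, each in duplicate. The value is the lowest concentration (µg/mL) giving more than 50% inhibition of the response.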
# [2] = organism: Cavia porcellus; experiment: Bronchodilatory activity in vitro by tracheal tone inhibition at 30 ug/mL in guinea pig tracheal muscle.; settings: Muscle tissue
# Outline: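 In vitro tracheal relaxation. Percent inhibition was recorded with 30 µg/mL test compound, each concentration assayed in duplicate. Inhibition above 50% was taken as pharmacologically significant.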
# [3] = organism: Cavia porcellus; experiment: Tracheal relaxing activity expressed as minimum inhibitory concentration required to obtain a inhibitory response by more than 50%; NA denotes no activity at 30 ug/mL.; outline: as §1
SMILES,MIC [1] [µg/mL],inhibition at 30 µg/mL [2] [%],MIC [3]
CCCN1c2nc(C)c(C)nc2C(N)=NS1(=O)=O,30,58,
Cc1nc2c(nc1C)N(C)S(=O)(=O)N=C2NCc1ccccn1,,31,inactive
CCc1cnc2c(n1)C(N)=NS(=O)(=O)N2CC,10,72,
CCc1nc2c(nc1C)C(NCCN(C)C)=NS(=O)(=O)N2CC,,34,inactive
CCN1c2nc(-c3ccccc3)c(C)nc2C(N)=NS1(=O)=O,3,100,
CN1c2nccnc2C(N)=NS1(=O)=O,,22,inactive
CCCN1c2nc(CC)c(C)nc2C(N)=NS1(=O)=O,30,51,
CCN1c2ncc(C)nc2C(NCc2ccccc2)=NS1(=O)=O,,27,inactive
Cc1nc2c(nc1C)N(CCO)S(=O)(=O)N=C2N,30,59,
CCc1nc2c(nc1C)C(NC)=NS(=O)(=O)N2CC,30,75,
CCCc1nc2c(nc1C)C(N)=NS(=O)(=O)N2CC,,34,inactive
CCCCc1nc2c(nc1C)C(N)=NS(=O)(=O)N2C,10,64,
CCN1c2ncc(C(C)C)nc2C(N)=NS1(=O)=O,30,57,
CCc1nc2c(nc1C)C(N)=NS(=O)(=O)N2C,3,95,
Cc1nc2c(nc1C)N(C)S(=O)(=O)N=C2N,3,92,
CCOC(=O)CN1c2nc(-c3ccccc3)cnc2C(N)=NS1(=O)=O,10,72,
CCN1c2nc(C)c(C)nc2C(N)=NS1(=O)=O,,33,
Cc1nc2c(nc1C)N(CC(=O)O)S(=O)(=O)N=C2N,,13,inactive
CN1c2nc3c(nc2C(N)=NS1(=O)=O)CCCCC3,10,88,
CCN1c2nc(C)c(-c3ccccc3)nc2C(N)=NS1(=O)=O,30,93,
CCN1c2nc(C(C)C)c(C)nc2C(N)=NS1(=O)=O,30,55,
CCNC1=NS(=O)(=O)N(CC)c2ncc(C)nc21,30,63,
CCN1c2nc(-c3ccccc3)cnc2C(N)=NS1(=O)=O,3,95,
CCN1c2nc(-c3ccccc3)c(-c3ccccc3)nc2C(N)=NS1(=O)=O,,24,inactive
CCNC1=NS(=O)(=O)N(CC)c2ncc(-c3ccccc3)nc21,10,74,
CCN1c2ncc(C)nc2C(N)=NS1(=O)=O,30,67,

SMILES,MIC [1] [µg/mL],inhibition at 30 µg/mL [2] [%],MIC [3]
CCN1c2nc(C)c(Br)nc2C(N)=NS1(=O)=O,10,88,
CCc1nc2c(nc1C)N(CC)S(=O)(=O)N=C2N,10,95,
CCc1nc2c(nc1C)C(N)=NS(=O)(=O)N2CC,,0,inactive
CN1c2nc(-c3ccccc3)cnc2C(NN)=NS1(=O)=O,10,81,
CN1c2nc(-c3ccccc3)cnc2C(NCCN)=NS1(=O)=O,,6,inactive
CN1c2nc(-c3ccccc3)c(Cl)nc2C(N)=NS1(=O)=O,30,86,
CCN1c2nc(C)cnc2C(N)=NS1(=O)=O,,42,inactive
CCc1cnc2c(n1)N(CC)S(=O)(=O)N=C2N,30,80,
CCc1nc2c(nc1C)C(NN)=NS(=O)(=O)N2CC,30,72,
CCN1c2nc(C(C)C)c(C(C)C)nc2C(N)=NS1(=O)=O,,0,inactive
CCN1c2ncc(-c3ccccc3)nc2C(N)=NS1(=O)=O,,20,inactive
CCN1c2nc(-c3ccccc3)cnc2C(NCc2ccccc2)=NS1(=O)=O,,20,inactive
Cc1cnc2c(n1)C(N)=NS(=O)(=O)N2C,,45,inactive
CN1c2ncc(-c3ccccc3)nc2C(N)=NS1(=O)=O,30,56,
CCc1nc2c(nc1CC)N(CC)S(=O)(=O)N=C2N,,0,inactive
CCN1c2nc3c(nc2C(N)=NS1(=O)=O)CCCC3,10,82,
CCN1c2nc(-c3ccccc3)c(Br)nc2C(N)=NS1(=O)=O,30,63,
CCN1c2nccnc2C(N)=NS1(=O)=O,,13,inactive
CCCc1cnc2c(n1)C(N)=NS(=O)(=O)N2CC,10,90,
Cc1nc2c(nc1-c1ccccc1)C(N1CCCC1)=NS(=O)(=O)N2C,,10,inactive
Cn1c(=O)c2nc[nH]c2n(C)c1=O.O [THEOPHYLLINE],30,60,
CCOC(=O)CN1c2nc(C)c(C)nc2C(N)=NS1(=O)=O,,15,inactive
CCOC(=O)CN1c2ncc(C)nc2C(N)=NS1(=O)=O,,20,inactive
CCN1c2ncc(C(C)(C)C)nc2C(N)=NS1(=O)=O,30,86,
CCc1nc2c(nc1C)C(NCCO)=NS(=O)(=O)N2CC,,41,inactive

# From ChEMBL document CHEMBL1133507, “Novel bronchodilators: synthesis, transamination reactions, and pharmacology of a series of pyrazino[2,3-c][1,2,6]thiadiazine 2, 2-dioxides” (2000)
